{
  "source": "ChEMBL document CHEMBL4359917",
  "about": "“Design, synthesis, and biological evaluation of novel benzodiazepine derivatives as anticancer agents through inhibition of tubulin polymerization in vitro and in vivo” (Eur J Med Chem, 2019)",
  "key": {"A549 [1]": {"test_system": "A549", "test": "Induction of apoptosis in human A549 cells assessed as late apoptotic cells at 1 nM after 48 hrs by annexin V-FITC/propidium iodide staining based flow cytometry (reference value: 0.02 %)", "format": "functional", "in_short": "(§1)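 A549 cells treated at 1, 5 or 10 nM for 24 or 48 h, then analysed by flow cytometry. Quadrants: upper left necrotic, upper right late apoptotic, bottom left live, bottom right early apoptotic. Three experiments; representative results shown.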"}, "[2]": {"test": "Metabolic stability in Sprague-Dawley rat liver microsomes assessed as parent compound remaining after 150 mins in presence of NADPH by HPLC-UV-MS analysis", "format": "ADME, Microsome", "settings": "Sprague-Dawley, liver microsomes, read-out: Stability", "in_short": "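Compound incubated with rat liver microsomes in buffer containing an NADPH regenerating system. Percentage of parent remaining was determined at time points up to 180 min, and half-life was derived.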"}, "Tubulin (Sus scrofa)": {"biological_target": "Tubulin (Sus scrofa) (UniProt P02554+P02550)", "sequence (P02550 whole entry, looked up)": "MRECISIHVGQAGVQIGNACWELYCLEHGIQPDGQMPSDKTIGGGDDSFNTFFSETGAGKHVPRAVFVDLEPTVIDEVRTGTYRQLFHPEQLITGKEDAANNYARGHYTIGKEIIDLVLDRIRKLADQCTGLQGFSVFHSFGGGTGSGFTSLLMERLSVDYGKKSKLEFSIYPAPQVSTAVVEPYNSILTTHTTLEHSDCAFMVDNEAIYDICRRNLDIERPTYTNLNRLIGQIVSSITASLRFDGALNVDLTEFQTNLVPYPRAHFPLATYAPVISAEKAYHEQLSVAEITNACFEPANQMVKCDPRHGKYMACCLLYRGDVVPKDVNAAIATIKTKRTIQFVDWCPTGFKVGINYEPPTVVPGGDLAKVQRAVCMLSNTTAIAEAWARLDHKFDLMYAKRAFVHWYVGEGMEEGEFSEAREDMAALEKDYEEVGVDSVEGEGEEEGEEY", "sequence (P02554 whole entry, looked up)": "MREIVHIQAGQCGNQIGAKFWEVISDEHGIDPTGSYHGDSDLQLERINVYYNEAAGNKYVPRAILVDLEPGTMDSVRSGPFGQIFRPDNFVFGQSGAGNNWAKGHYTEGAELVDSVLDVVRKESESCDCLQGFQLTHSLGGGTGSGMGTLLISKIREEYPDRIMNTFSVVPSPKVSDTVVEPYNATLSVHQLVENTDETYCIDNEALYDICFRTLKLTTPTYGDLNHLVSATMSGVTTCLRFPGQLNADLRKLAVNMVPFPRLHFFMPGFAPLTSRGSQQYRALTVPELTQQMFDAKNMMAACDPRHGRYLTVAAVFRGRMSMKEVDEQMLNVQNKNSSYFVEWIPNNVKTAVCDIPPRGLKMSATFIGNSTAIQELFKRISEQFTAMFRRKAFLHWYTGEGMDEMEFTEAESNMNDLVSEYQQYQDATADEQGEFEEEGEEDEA", "test": "(§2) Inhibition of porcine brain tubulin polymerization assessed as decrease in fluorescence intensity measured every 60 sec for 90 mins in presence of GTP by DAPI staining based fluorescence assay", "in_short": "(§3)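 Purified unpolymerised tubulin in reaction buffer incubated at 37 °C without or with compound at 0.75-7.5 µM. Polymerisation was followed as a rise in fluorescence intensity, and IC50 was derived. Performed three times.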"}, "Tubulin": {"biological_target": "Tubulin (Sus scrofa, UniProt P02554+P02550)", "test": "as §2", "in_short": "as §3"}, "A549 [3]": {"test_system": "A549", "test": "Induction of apoptosis in human A549 cells assessed as late apoptotic cells at 5 nM after 48 hrs by annexin V-FITC/propidium iodide staining based flow cytometry (reference value: 0.02 %)", "format": "functional", "in_short": "as §1"}, "A549 [4]": {"test_system": "A549", "test": "Induction of apoptosis in human A549 cells assessed as live cells at 1 nM after 48 hrs by annexin V-FITC/propidium iodide staining based flow cytometry (reference value: 99.75 %)", "format": "functional", "in_short": "as §1"}, "A549 [5]": {"test_system": "A549", "test": "Antiproliferative activity against human A549 cells assessed as cell growth inhibition measured after 48 hrs by MTT assay", "format": "functional, cell-based", "settings": "A549, 48 h", "in_short": "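Cancer cell lines exposed to compounds for 48 h; viability read by MTT assay. IC50 reported as mean ± SD from at least three independent experiments.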"}, "A549 [6]": {"test_system": "A549", "test": "Induction of apoptosis in human A549 cells assessed as necrotic cells at 5 nM after 48 hrs by annexin V-FITC/propidium iodide staining based flow cytometry (reference value: 0.03 %)", "format": "functional", "in_short": "as §1"}, "A549 [7]": {"test_system": "A549", "test": "Induction of apoptosis in human A549 cells assessed as early apoptotic cells at 10 nM after 48 hrs by annexin V-FITC/propidium iodide staining based flow cytometry (reference value: 0.19 %)", "format": "functional", "in_short": "as §1"}, "A549 [8]": {"test_system": "A549", "test": "Disruption of microtubule organization in human A549 cells assessed as microtubule spindle shrunk at 1 to 10 nM measured after 24 hrs by immunofluorescence laser confocal microscopy analysis", "format": "functional, cell-based", "in_short": "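A549 cells plated in confocal dishes and exposed to DMSO or compound at 1, 5 or 10 nM for 24 h. Cells were fixed, immunostained for microtubules and imaged by laser confocal microscopy. Performed three times.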"}},
  "note": "Calls of active or inactive are those of the source. The rule behind the calls is not given here.",
  "data": [
    {"compound": "COc1ccc2c(c1O)NC(=O)CN=C2c1cc(OC)c(OC)c([Se]C)c1", "values": [
      {"measurement": "Activity", "setting": "A549 [1]", "result": 3.25, "unit": "%"},
      {"measurement": "remaining at 2.5 h", "setting": "[2]", "result": 57.4, "unit": "%"},
      {"measurement": "inhibition", "setting": "Tubulin (Sus scrofa)", "result": "Dose-dependent effect"},
      {"measurement": "IC50", "setting": "Tubulin", "result": 1650, "unit": "nM"},
      {"measurement": "Activity", "setting": "A549 [3]", "result": 11.71, "unit": "%"},
      {"measurement": "Activity", "setting": "A549 [4]", "result": 82.83, "unit": "%"},
      {"measurement": "IC50", "setting": "A549 [5]", "result": 5.82, "unit": "nM"},
      {"measurement": "Activity", "setting": "A549 [6]", "result": 2.28, "unit": "%"},
      {"measurement": "Activity", "setting": "A549 [7]", "result": 65.4, "unit": "%"},
      {"measurement": "Activity", "setting": "A549 [8]", "result": "Active"}
    ]}
  ]
}
